Activity calls are given as the source filed them. The calls are words filed in the database; no cut-off is given here.
Key:
[1] = Hemolytic activity against human RBC incubated for 1 hr by microplate reader analysis; format: toxicity, cell-based, Erythrocyte; settings: red blood cells (erythrocytes)
How it was run: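 Human red blood cells exposed to peptides up to 50 μM; hemolysis measured, IC50 derived where reached.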

SUD4 = experiment: Anti-cancer activity against human SU-DHL-4 cells incubated for 24 hrs by WST assay; format: functional, cell-based; settings: SU-DHL-4, 24 h
Staphylococcus aureus [2] = experiment: Antimicrobial activity against Staphylococcus aureus NE1506 harboring single transposon insertion mutation in V8 protease at 30 uM incubated for 18 hrs relative to control; format: functional
How it was run: (§1)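 CA-MRSA USA300 LAC derivative JE2 and single transposon insertion mutants derived from JE2, each lacking an extracellular protease gene, were exposed to peptides up to 30 μM. The read-out was percent growth inhibition. Peptides were dissolved in PBS, and tests were run in triplicate.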

Staphylococcus aureus [3] = experiment: Antimicrobial activity against Staphylococcus aureus NE163 harboring single transposon insertion mutation in aureolysin at 30 uM incubated for 18 hrs relative to control; format: functional; how it was run: as §1
Staphylococcus carnosus = experiment: Antimicrobial activity against Staphylococcus carnosus CCM 4838T incubated for 24 hrs by broth microdilution assay; format: functional
Escherichia coli [4] = experiment: Antimicrobial activity against Escherichia coli TOP10 incubated for 24 hrs by broth microdilution assay; format: functional
Staphylococcus aureus [5] = experiment: Antimicrobial activity against Staphylococcus aureus NE934 harboring single transposon insertion mutation in staphopain B at 30 uM incubated for 18 hrs relative to control; format: functional; how it was run: as §1
Staphylococcus aureus [6] = experiment: Antimicrobial activity against Staphylococcus aureus NE1740 harboring single transposon insertion mutation in staphopain A at 30 uM incubated for 18 hrs relative to control; format: functional; how it was run: as §1
Escherichia coli [7] = experiment: Depolarization of cytoplasmic membrane in Escherichia coli ATCC 11775 at MIC measured for 45 mins by DiSC3-(5) dye based assay; format: functional, organism-based
How it was run: (§2)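 Bacteria loaded with membrane-potential dye DiSC3-(5), then treated with peptide at its MIC for the respective strain; depolarization read as rise in dye fluorescence; polymyxin B and levofloxacin as reference antibiotics.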

Pseudomonas aeruginosa [8] = experiment: Depolarization of cytoplasmic membrane in Pseudomonas aeruginosa PAO1 at MIC measured for 45 mins by DiSC3-(5) dye based assay; format: functional, organism-based; how it was run: as §2
[9] = Stability in human serum assessed as half life at 10 mg/ml by UPLC-MS analysis; format: ADME, cell-free
How it was run: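 Peptides dissolved in PBS and incubated in 25% human serum. Intact peptide remaining followed over time to at least 6 h; half-life taken as time to 50% stability.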

Acinetobacter baumannii [10] = experiment: Anti-infective activity against Acinetobacter baumannii ATCC 19606 infected in neutropenic CD-1 mouse deep thigh infection model assessed as reduction in bacterial load at 0.18 mg/kg, ip measured after 4 days; format: functional, organism-based; settings: time 4.0 day
How it was run: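 Neutropenic mice infected intramuscularly in right thigh with 10⁶ cells per mL A. baumannii ATCC 19606; single intraperitoneal peptide dose at 10× MIC; bacterial load determined 4 days after treatment (euthanized day 8); n = 6 per group from three inocula; one-way ANOVA with Dunnett's test versus untreated.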

Klebsiella pneumoniae [11] = experiment: Induction of outer membrane permeabilization in Klebsiella pneumoniae ATCC 13883 measured for 20 mins by NPN uptake assay; format: functional, organism-based
How it was run: (§3)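 Outer-membrane permeabilization of Gram-negative bacteria read as rise in fluorescence of the lipophilic dye NPN, which enters only when outer-membrane integrity is compromised. Peptides applied at their MIC against the respective strain; polymyxin B and levofloxacin as reference antibiotics. Triplicates.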

Staphylococcus aureus [12] = experiment: Depolarization of cytoplasmic membrane in Staphylococcus aureus ATCC 12600 at MIC measured for 45 mins by DiSC3-(5) dye based assay; format: functional, organism-based; how it was run: as §2
Acinetobacter baumannii [13] = experiment: Induction of outer membrane permeabilization in Acinetobacter baumannii ATCC 19606 measured for 20 mins by NPN uptake assay; format: functional, organism-based
[14] = Toxicity against reconstructed human skin model assessed as tissue viability at 50 uM incubated for 1 hr followed by compound washout measured after 42 hrs by MTT assay; format: tissue-based, Skin of body; settings: read-out: Activity
How it was run: (§4)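 Reconstructed human epidermis with stratum corneum, per OECD TG 439 skin irritation guideline. Tissues exposed 1 h to peptide at 50 μM, then 42 h post-treatment incubation. Viability read by MTT. Controls were SDS and melittin.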

Escherichia coli [15] = experiment: Induction of outer membrane permeabilization in Escherichia coli ATCC 11775 measured for 20 mins by NPN uptake assay; format: functional, organism-based
Pseudomonas aeruginosa [16] = experiment: Induction of outer membrane permeabilization in Pseudomonas aeruginosa PAO1 measured for 20 mins by NPN uptake assay; format: functional, organism-based; how it was run: as §3
Acinetobacter baumannii [17] = experiment: Depolarization of cytoplasmic membrane in Acinetobacter baumannii ATCC 19606 at MIC measured for 45 mins by DiSC3-(5) dye based assay; format: functional, organism-based; how it was run: as §2
[18] = Toxicity in neutropenic CD-1 mouse deep thigh infection model infected with Acinetobacter baumannii ATCC 19606 assessed as body weight change at 0.18 mg/kg, ip measured after 4 days; format: organism-based; settings: in vivo, 96 h, time 4 day
How it was run: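 Neutropenic mice infected intramuscularly in the right thigh with 10⁶ cells per mL of A. baumannii ATCC 19606. […] Body weight monitored for toxicity. Euthanasia 4 days post-infection (day 8). n = 6 per group, from three inocula.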

[19] = Toxicity against reconstructed human skin model assessed as irritation at 50 uM incubated for 1 hr followed by compound washout measured after 42 hrs by MTT assay; format: tissue-based, Skin of body; how it was run: as §4
Klebsiella pneumoniae [20] = experiment: Depolarization of cytoplasmic membrane in Klebsiella pneumoniae ATCC 13883 at MIC measured for 45 mins by DiSC3-(5) dye based assay; format: functional, organism-based; how it was run: as §2
Enterococcus faecium = experiment: Depolarization of cytoplasmic membrane in Enterococcus faecium ATCC 700221 at MIC measured for 45 mins by DiSC3-(5) dye based assay; format: functional, organism-based; how it was run: as §2

CC1(C)S[C@@H]2[C@H](NC(=O)[C@H](N)c3ccccc3)C(=O)N2[C@H]1C(=O)O [AMPICILLIN]
IC50 at 1 h [1]: 0.9 µM

CC[C@H](C)[C@H](NC(=O)CN)C(=O)NCC(=O)N[C@@H](C)C(=O)N[C@H](C(=O)N[C@@H](CC(C)C)C(=O)N[C@@H](CCCCN)C(=O)N[C@H](C(=O)N[C@@H](CC(C)C)C(=O)N[C@H](C(=O)N[C@H](C(=O)NCC(=O)N[C@@H](CC(C)C)C(=O)N1CCC[C@H]1C(=O)N[C@@H](C)C(=O)N[C@@H](CC(C)C)C(=O)N[C@H](C(=O)N[C@@H](CO)C(=O)N[C@@H](Cc1c[nH]c2ccccc12)C(=O)N[C@H](C(=O)N[C@@H](CCCCN)C(=O)N[C@@H](CCCNC(=N)N)C(=O)N[C@@H](CCCCN)C(=O)N[C@@H](CCCNC(=N)N)C(=O)N[C@@H](CCC(N)=O)C(=O)N[C@@H](CCC(N)=O)C(N)=O)[C@@H](C)CC)[C@@H](C)CC)[C@@H](C)O)[C@@H](C)O)C(C)C)C(C)C [MELITTIN]
IC50 (SUD4): ≤ 5 µM

H-KKKKAKKAAKKAFQFANQADNQAQDAKQNK-NH2
inhibition at 30 µM (Staphylococcus aureus [2]): < 45%
inhibition at 30 µM (Staphylococcus aureus [3]): < 45%
MIC (Staphylococcus carnosus): > 50 µM
MIC (Escherichia coli [4]): > 50 µM
inhibition at 30 µM (Staphylococcus aureus [5]): < 45%
inhibition at 30 µM (Staphylococcus aureus [6]): < 45%

H-KKKKIKKIIKKIFQFINQIDNQIQDIKQNK-NH2
inhibition at 30 µM (Staphylococcus aureus [2]): < 45%
inhibition at 30 µM (Staphylococcus aureus [3]): < 45%
MIC (Staphylococcus carnosus): > 50 µM
inhibition at 30 µM (Staphylococcus aureus [5]): < 45%
inhibition at 30 µM (Staphylococcus aureus [6]): < 45%

H-KKKKKLKKILKKLFQFINQLDNQLQDIKKKKK-OH
Activity (Escherichia coli [7]): Active
inhibition at 30 µM (Staphylococcus aureus [2]): < 45%
Activity (Pseudomonas aeruginosa [8]): Active
inhibition at 30 µM (Staphylococcus aureus [3]): < 45%
half-life at 10 mg/ml [9]: > 6 h
Activity (Acinetobacter baumannii [10]): inactive
Activity (Klebsiella pneumoniae [11]): Active
Activity (Staphylococcus aureus [12]): Active
Activity (Acinetobacter baumannii [13]): inactive
inhibition at 30 µM (Staphylococcus aureus [5]): < 45%
IC50 at 1 h [1]: > 50 µM
viability at 1 h, 50 µM [14]: 100%
Activity (Escherichia coli [15]): Active
Activity (Pseudomonas aeruginosa [16]): Active
Activity (Acinetobacter baumannii [17]): Active
Activity [18]: Non-Toxic
Activity [19]: Non-Toxic
inhibition at 30 µM (Staphylococcus aureus [6]): < 45%
Activity (Klebsiella pneumoniae [20]): Active
Activity (Enterococcus faecium): Active

From ChEMBL document CHEMBL5576140, “Computational Design of Pore-Forming Peptides with Potent Antimicrobial and Anticancer Activities” (J Med Chem, 2024)
